This is an account of results in ChEMBL document CHEMBL1828513, “Overcoming human P-glycoprotein-dependent multidrug resistance with novel dihydro-β-agarofuran sesquiterpenes” (Eur J Med Chem, 2011).

Series [1] is described as follows: Intrinsic toxicity in mouse NIH/3T3 cells expressing human MDR1 assessed as cell growth at 10 uM relative to control. The format is ADME, cell-based, NIH3T3. To be noted: read-out: Activity. The method, boiled down: (§1)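 Parental NIH-3T3 and MDR1-G185-transfected cells were cultured in DMEM with 10% heat-inactivated FBS, 2 mM L-glutamine and penicillin/streptomycin. Cells were exposed to 10 µM compound. Growth is reported as percent of untreated control. Mean ± S.D. of three independent experiments in triplicate.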

In series [2] the target is T1, MDR1 (ABCB1, P-glycoprotein) (Homo sapiens, UniProt P08183). In words: (§2) Inhibition of human MDR1 expressed in mouse NIH-3T3 cells assessed as daunomycin efflux at 10 uM after 30 mins by flow cytometry. The format is cell-based, NIH3T3. Particulars: mouse NIH-3T3 cells expressing human MDR1, probe daunomycin; call rule not given here. For orientation: In flow cytometry, cells or beads pass a laser one at a time.

Series [3] has as its target T2, ATP-dependent translocase ABCB1 (Homo sapiens, UniProt P08183). Put plainly: Inhibition of human MDR1 expressed in mouse NIH-3T3 cells assessed as daunomycin efflux after 30 mins by flow cytometry. It is filed as cell-based, NIH3T3. The method, boiled down: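 MDR1-G185-transfected NIH-3T3 cells in log phase were seeded 24 h beforehand at 10^5 cells/well. They were incubated 30 min at 37 °C in DMEM + 10% iFBS with 2 µM daunomycin and varied sesquiterpene concentrations, washed in ice-cold PBS, trypsinized, and read for single-cell fluorescence by flow cytometry.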

In series [4] the target is T1, MDR1 (ABCB1, P-glycoprotein). Put plainly: Inhibition of human MDR1 expressed in mouse NIH-3T3 cells assessed as daunomycin efflux at 10 uM after 30 mins by flow cytometry relative to control. The format is cell-based, NIH3T3. Particulars: mouse NIH-3T3 cells expressing human MDR1, probe daunomycin, read-out: Imax. Put shortly:
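Transfected MDR1-G185 NIH-3T3 cells were seeded 24 h prior at 10^5 cells/well. They were co-incubated 30 min at 37 °C in DMEM + 10% iFBS with 2 µM daunomycin and 10 µM sesquiterpene, then washed in ice-cold PBS, trypsinized and read by flow cytometry. Retention is expressed relative to 5 mM ortho-vanadate (100% Pgp inhibition). Mean ± S.D. of three independent experiments in triplicate.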

A short description of series [5]: Intrinsic toxicity in wild type mouse NIH/3T3 cells assessed as cell growth at 10 uM relative to control. It is filed as cell-based, NIH3T3. Particulars: wild type NIH/3T3 cells, read-out: Activity. The method, boiled down: as §1
In series [6] the target is T2, ATP-dependent translocase ABCB1. The series is described as §2. The format is cell-based, NIH3T3. To be noted: nih3t3, 0.5 h, 10 µM.

Usually Ki stands for a measure of affinity in units of concentration, obtained from inhibition or displacement.

T1 sequence (P08183 whole entry): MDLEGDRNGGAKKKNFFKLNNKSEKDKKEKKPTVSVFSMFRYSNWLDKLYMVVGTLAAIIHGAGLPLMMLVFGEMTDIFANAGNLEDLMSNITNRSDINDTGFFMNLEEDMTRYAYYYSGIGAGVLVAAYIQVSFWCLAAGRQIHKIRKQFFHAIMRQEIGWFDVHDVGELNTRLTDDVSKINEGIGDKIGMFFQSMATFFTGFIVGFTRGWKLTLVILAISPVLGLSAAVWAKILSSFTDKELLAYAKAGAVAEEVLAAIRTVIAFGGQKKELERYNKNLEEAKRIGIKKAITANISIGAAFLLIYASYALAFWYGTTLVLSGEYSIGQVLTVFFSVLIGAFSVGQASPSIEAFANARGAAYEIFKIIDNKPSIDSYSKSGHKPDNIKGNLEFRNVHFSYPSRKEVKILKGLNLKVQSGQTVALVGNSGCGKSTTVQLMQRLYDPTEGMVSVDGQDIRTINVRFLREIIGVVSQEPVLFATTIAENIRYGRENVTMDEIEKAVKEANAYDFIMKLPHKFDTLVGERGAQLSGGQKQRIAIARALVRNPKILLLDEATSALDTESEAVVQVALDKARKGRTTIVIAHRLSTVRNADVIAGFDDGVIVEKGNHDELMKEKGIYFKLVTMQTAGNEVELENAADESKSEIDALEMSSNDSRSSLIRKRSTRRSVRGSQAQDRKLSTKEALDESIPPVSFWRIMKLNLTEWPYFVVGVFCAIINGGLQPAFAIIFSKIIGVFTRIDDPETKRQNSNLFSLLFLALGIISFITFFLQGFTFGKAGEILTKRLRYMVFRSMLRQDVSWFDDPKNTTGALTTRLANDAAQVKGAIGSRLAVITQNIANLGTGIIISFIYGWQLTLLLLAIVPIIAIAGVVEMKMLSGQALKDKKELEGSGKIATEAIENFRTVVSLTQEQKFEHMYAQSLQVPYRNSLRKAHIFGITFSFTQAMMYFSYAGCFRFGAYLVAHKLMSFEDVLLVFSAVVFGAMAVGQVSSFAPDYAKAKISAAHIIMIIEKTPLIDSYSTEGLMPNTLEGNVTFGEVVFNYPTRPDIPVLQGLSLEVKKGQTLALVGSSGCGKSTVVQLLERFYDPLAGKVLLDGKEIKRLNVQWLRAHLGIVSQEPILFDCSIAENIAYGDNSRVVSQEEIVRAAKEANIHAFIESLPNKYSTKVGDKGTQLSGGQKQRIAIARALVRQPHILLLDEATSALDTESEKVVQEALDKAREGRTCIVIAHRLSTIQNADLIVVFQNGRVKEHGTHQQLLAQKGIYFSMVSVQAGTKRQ
T2 sequence (P08183 whole entry): as above

In the case of `CC(=O)OC[C@]12[C@@H](OC(=O)c3ccccc3)C[C@@H]3[C@@H](OC(=O)c4ccccc4)[C@]1(OC3(C)C)[C@@](C)(O)C[C@H](O)[C@@H]2OC(C)=O`, the viability at 10 µM in series [1] stood at 105%; in series [5], 84.4%. Besides, the values for the inhibition at 0.5 h, 10 µM in series [2] and in series [4] were 70% and over 90%, respectively. In series [3], the Ki stood at 470 nM.

As to `CC(=O)OC[C@]12[C@@H](OC(=O)c3ccoc3)C[C@@H]3[C@@H](OC(=O)c4ccoc4)[C@]1(OC3(C)C)[C@@](C)(O)C[C@H](OC(C)=O)[C@@H]2OC(C)=O`, the viability at 10 µM in series [1] is 82.9%; in series [5], 92%. In addition, the inhibition at 0.5 h, 10 µM in series [2] was 70%; in series [4], over 90%. Besides, in series [3], the Ki is 510 nM.

On to `CC(=O)O[C@@H]1C[C@](C)(O)[C@@]23C[C@@H](C[C@H](OC(=O)c4ccccc4)[C@]2(C)[C@H]1OC(=O)c1ccoc1)C(C)(C)O3`, for which the “inhibition (INH)” value in series [6] is on record as “Active”.

Turning to `CC(=O)O[C@@H]1C[C@](C)(O)[C@@]23C[C@@H](C[C@H](OC(=O)/C=C/c4ccccc4)[C@]2(C)[C@H]1OC(=O)c1ccoc1)C(C)(C)O3`, the viability at 10 µM in series [1] was 100%; in series [5], 86%. Further, the inhibition at 0.5 h, 10 µM in series [2] is 70%; in series [4], over 90%. The Ki in series [3] was determined as 570 nM.

For the compound `CC(=O)OC[C@]12[C@@H](OC(=O)c3ccoc3)C[C@@H]3[C@@H](OC(=O)c4ccccc4)[C@]1(OC3(C)C)[C@@](C)(O)C[C@H](OC(=O)c1ccccc1)[C@@H]2OC(C)=O`, the viability at 10 µM in series [1] is 84.3%; in series [5], 82.1%. Moreover, the inhibition at 0.5 h, 10 µM was 70% in series [2] and over 90% in series [4]. Further, the inhibitory constant (Ki) in series [3] is 340 nM.

For the compound `CC1(C)O[C@]23C[C@H]1C[C@H](OC(=O)c1ccccc1)[C@]2(C)[C@@H](OC(=O)c1ccoc1)CC[C@]3(C)O`, the “inhibition (INH)” value in series [6] is “Active”.

On to `CC(=O)OC[C@]12[C@@H](OC(=O)c3ccoc3)C[C@@H]3[C@@H](OC(=O)c4ccccc4)[C@]1(OC3(C)C)[C@@](C)(O)C[C@H](OC(C)=O)[C@@H]2OC(C)=O`, for which the values for the viability at 10 µM in series [1] and in series [5] were 87.8% and 92.4%, respectively. For the same compound, the inhibition at 0.5 h, 10 µM in series [2] is 70%; in series [4], over 90%. Also, the Ki in series [3] amounted to 590 nM.

As to `CC(=O)O[C@H]1[C@H](OC(=O)c2ccoc2)[C@@]2(C)[C@@H](OC(=O)c3ccccc3)C[C@@H]3C[C@]2(OC3(C)C)[C@@](C)(O)[C@H]1OC(C)=O`, in series [6], the “inhibition (INH)” value is recorded as “Active”.

For `CC(=O)O[C@@H]1C[C@](C)(O)[C@@]23C[C@@H](C[C@H](OC(=O)c4ccoc4)[C@]2(C)[C@H]1OC(=O)c1ccoc1)C(C)(C)O3`, the “inhibition (INH)” value in series [6] was “Active”.

Turning to `CC(=O)O[C@@H]1[C@H](OC(C)=O)[C@@H](C)[C@@]23C[C@@H](C[C@H](OC(=O)c4ccccc4)[C@]2(C)[C@H]1OC(=O)c1ccoc1)C(C)(C)O3`, the figures for the viability at 10 µM in series [1] and in series [5] were 92.4% and 91.8%, respectively. The results for the inhibition at 0.5 h, 10 µM in series [2] and in series [4] were 70% and over 90%, respectively. Also, in series [3], the Ki came to 640 nM.

For the compound `CC(=O)O[C@@H]1C[C@@H](C)[C@@]23C[C@@H](C[C@H](OC(=O)c4ccccc4)[C@]2(C)[C@H]1OC(=O)c1ccoc1)C(C)(C)O3`, the “inhibition (INH)” value in series [6] is reported as “Active”.

On to `CC(=O)OC[C@]12[C@@H](OC(=O)c3ccccc3)C[C@@H]3[C@@H](OC(C)=O)[C@]1(OC3(C)C)[C@@](C)(O)C[C@H](OC(C)=O)[C@@H]2OC(C)=O`, for which the “inhibition (INH)” value in series [6] is reported as “Active”.

Turning to `COc1ccc(CCN(C)CCCC(C#N)(c2ccc(OC)c(OC)c2)C(C)C)cc1OC` (centres undefined), the viability at 10 µM in series [1] was determined as 79.2%.

As for `CC(=O)OC[C@]12[C@@H](OC(=O)c3ccoc3)C[C@@H]3[C@@H](OC(C)=O)[C@]1(OC3(C)C)[C@@](C)(O)C[C@H](OC(C)=O)[C@@H]2OC(C)=O`, in series [6], the “inhibition (INH)” value was “Active”.

Take `CC(=O)O[C@H]1[C@@H](OC(=O)c2ccccc2)C[C@](C)(O)[C@]23OC(C)(C)[C@H](C[C@H](OC(=O)c4ccoc4)[C@]12C)[C@H]3OC(=O)c1ccccc1`: the viability at 10 µM in series [1] is 98%; in series [5], 108%. The inhibition at 0.5 h, 10 µM was 70% in series [2] and over 90% in series [4]. In addition, the Ki in series [3] came out at 380 nM.

Consider `CC(=O)OC[C@]12[C@@H](OC(=O)c3ccoc3)C[C@@H]3[C@@H](OC(=O)c4ccccc4)[C@]1(OC3(C)C)[C@@](C)(O)C[C@H](O)[C@@H]2OC(C)=O`, for which, in series [6], the “inhibition (INH)” value is on record as “Active”.

Regarding `CC(=O)OC[C@]12[C@@H](OC(=O)c3ccccc3)C[C@@H]3[C@@H](OC(=O)c4ccccc4)[C@]1(OC3(C)C)[C@@](C)(O)C[C@H](OC(C)=O)[C@@H]2OC(C)=O`, the viability at 10 µM in series [1] worked out at 77.2%; in series [5], 76.7%. In addition, the figures for the inhibition at 0.5 h, 10 µM in series [2] and in series [4] were 70% and over 90%, respectively. In addition, the Ki in series [3] came out at 390 nM.
